# Source: PubChem BioAssay AID588621 (Sanford-Burnham Center for Chemical Genomics, 2011)
# Among all 360,000 compounds or so, about 890 (0.25%) were called active. The sample as a whole holds a higher share of actives than the screen did. Unmarked numbers belong to inactive results.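 How the source made its calls: active means inhibition at 20 µM, scaled per plate between control wells, above about 37% (limit read from the data); inactive means the rest.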
# Target: Tyrosine-protein phosphatase non-receptor type 5 (Homo sapiens) (UniProt P54829)
# Assay: inhibition of human PTPN5 enzyme activity – biochemical, fluorescence intensity, uHTS, primary screen (AID 588621);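 further: 0% = DMSO with enzyme and substrate and 100% = substrate only without enzyme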
# Settings: recombinant STEP, OMFP fluorogenic substrate, at 20 µM, active compounds read high
# Procedure, shortened: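 Material: STEP (striatal-enriched tyrosine phosphatase) enzyme, cell-free; Compound dosing: 20 µM single dose in 1% DMSO; Technique: fluorescence read at 480 nm ex / 540 nm em; Times: reaction 20 min, ambient temperature; Medium: 50 mM Bis-Tris pH 6.0 with 2.5 mM DTT and 0.005% Tween 20; Also added: OMFP at 25 µM.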
# Sequence of Tyrosine-protein phosphatase non-receptor type 5 (Homo sapiens) (P54829 whole entry, looked up): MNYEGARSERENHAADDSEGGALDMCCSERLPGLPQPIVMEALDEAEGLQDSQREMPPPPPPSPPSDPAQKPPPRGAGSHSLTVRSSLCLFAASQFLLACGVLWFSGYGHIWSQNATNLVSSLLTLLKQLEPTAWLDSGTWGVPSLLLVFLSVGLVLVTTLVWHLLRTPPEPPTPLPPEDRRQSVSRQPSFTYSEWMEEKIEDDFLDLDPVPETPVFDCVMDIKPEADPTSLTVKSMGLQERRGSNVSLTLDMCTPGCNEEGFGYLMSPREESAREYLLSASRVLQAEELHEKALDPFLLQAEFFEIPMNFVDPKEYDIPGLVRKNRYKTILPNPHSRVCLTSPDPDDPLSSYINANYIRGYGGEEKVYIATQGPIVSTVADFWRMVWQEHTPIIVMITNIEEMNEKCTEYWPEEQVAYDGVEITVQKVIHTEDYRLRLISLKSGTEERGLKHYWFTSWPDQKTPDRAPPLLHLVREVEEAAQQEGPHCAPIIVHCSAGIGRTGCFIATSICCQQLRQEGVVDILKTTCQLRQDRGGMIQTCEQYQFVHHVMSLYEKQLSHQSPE
row,Compound,inhibition
1,CCCCNC1(C#N)CCN(Cc2ccccc2)CC1,-2.5%
2,Cn1c(Cc2csc(N)n2)nnc1SC/C=C/c1ccccc1,-1.7%
3,O=C(OCC(=O)N1CCCC1)c1ccc(Cl)nc1,-2.6%
4,COc1ccc2[nH]c(=O)c(-c3noc(-c4ccc(F)cc4)n3)cc2c1,95.7% (active)
5,O=C(CCN1C(=O)c2ccncc2C1=O)Nc1cc(F)ccc1F,-2.7%
6,COc1cccc(/C=C/C(=O)OCC(=O)N2CCCc3ccccc32)c1,-1.7%
7,Cc1ccc(OCC(=O)Nc2ccc(-c3nc4ncccc4o3)cc2)cc1,54.1% (active)
8,CCC1(C)N(O)C(C)(C)C(c2ccc(OC)cc2)=[N+]1[O-] (stereo not given),-1.7%
9,CCO[C@H]1OC(C(=O)N2CCCCCCC2)=C[C@@H](c2ccc(C(F)(F)F)cc2)[C@@H]1CCCO,0.1%
10,COc1ccc(-c2c(-c3cc(OC)cc(OC)c3)n(C)c3ccc(-c4ccn[nH]4)cc23)cc1,-1.9%
11,Cc1ccccc1C#CC1=CC(=O)CC(C)(C)C1,0.4%
12,COc1cc(/C=C/C(=O)OCC(=O)N2CCOCC2)ccc1OCC#N,1.1%
13,CN(C(=O)COC(=O)c1cc(-c2ccco2)nc2ccccc12)C1CCS(=O)(=O)C1 (stereo not given),64.5% (active)
14,O=C1CCC(CCC(=O)N2CCCC(C(=O)c3ccc(Cl)cc3)C2)=NN1 (stereo not given),-3.2%
15,O=S1(=O)CSCS(=O)(=O)C1,2.4%
16,COC(=O)c1cc2occc2n1Cc1nc(-c2ccccc2C)oc1C,-0.6%
17,O=C(O)c1ccc(NS(=O)(=O)c2cccc3nsnc23)cc1,1.7%
18,O=C(Nc1ccc(N2CCCC2=O)cc1)c1cncc(Br)c1,-0.3%
19,CCOc1cc(CO)ccc1OCC(=O)N1CCCCC1,-1.4%
20,COc1ccc(-c2cc(C(F)(F)F)nc(S(C)(=O)=O)n2)cc1OC,0.2%
21,O=C(CCc1ccccc1)Nc1ccc(NC(=O)C2CC2)nc1,-2.6%
22,CCNC(=S)N1CCN(c2ncccn2)CC1,-5.9%
23,O=C(COC(=O)Cc1ccc(Br)cc1)Nc1c(F)c(F)c(F)c(F)c1F,-0.2%

row,Compound,inhibition
1,C/C=C/C(=O)Nc1ccc(N2CCN(c3ccc(C(F)(F)F)cn3)CC2)nc1,78.9% (active)
2,O=C(Nc1cccnc1)c1ccc(Cl)cc1[N+](=O)[O-],0.9%
3,CC(C)(C)c1ccc(SCCc2ccncc2)cc1,0%
4,CC(C)C1CC2=C(C(=O)OC(C)(C)O2)C(c2ccc(F)cc2)O1 (stereo not given),0%
5,Cc1ccc(S(=O)(=O)NN=C2CC(C)(C)CC(=O)C2(C)C)cc1,-2.2%
6,COCc1c(C(=O)N/N=C(\C)c2ccncc2)nnn1-c1nonc1N,-0.3%
7,COCCN(C(=S)Nc1ccccc1OC)C1CCN(C(C)C)CC1,44.6% (active)
8,S=C(Nc1ccc2c(c1)OCO2)N1CCCC1,-3.3%
9,O=C1C(=O)N(CCN2CCOCC2)C(c2ccccn2)/C1=C(/O)c1ccc(Cl)cc1 (stereo not given),-3.3%
10,CCN(CC)CCn1cnc2c1c(=O)n(CCOC(=O)c1cc(OC)c(OC)c(OC)c1)c(=O)n2C,-2.8%
11,Cc1nnsc1C(=O)NCc1c(F)cccc1Cl,-0.5%
12,CC1=C(C(=O)N2CCOCC2)CC(CC(=O)NCCCN(C)C)C(=O)N1Cc1ccc(C(C)(C)C)cc1 (stereo not given),-2.8%
13,O=C(N/N=C/c1ccccc1O)/C(=C/c1ccccc1)CCO,0.4%
14,O=C(CCS(=O)(=O)c1ccc2c(c1)NC(=O)CS2)NCc1ccccc1Cl,1.6%
15,COCCNC(=O)Nc1ccc2nc(-c3ccco3)c(-c3ccco3)nc2c1,60.1% (active)
16,O=C(Nc1ccc(N2CCN(C(=O)C3CC3)CC2)cc1)c1cccs1,-1.5%
17,Cc1ccc(C(C)(C)C)c(OCCCCN2CCCC2)c1,-0.8%
18,CSCCC(NC(=O)COc1ccccc1)C(=O)N(C)CC(=O)Nc1ccc(C)cc1 (stereo not given),-3.9%
19,Cc1ccc(NC(=O)COc2ccc(/C=N\NC(=O)c3cccnc3)cc2)cc1C,93% (active)
20,COc1cc(OC)c(-n2cc(-c3ccc(Cl)cc3)[nH]c2=O)cc1Cl,0.7%
21,CCCCC[C@@H]1C=C(C(=O)O)[C@H](c2ccc(C#N)cc2)N1S(=O)(=O)c1ccc(C)cc1,-1.7%
22,CCCCN(C)Cc1c(C)[nH]c2ccc(Cl)cc2c1=O,-4.1%
